Measurements taken from ChEMBL document CHEMBL1151159, “Antineoplastic agents. 380. Isolation and X-ray crystal structure determination of isoaaptamine from the Republic of Singapore Hymeniacidon sp. and conversion to the phosphate prodrug hystatin 1” (2004).
≈ marks a conversion by molar mass, not a printed value. Calls of active or inactive are those of the source. No cut-off for these calls is given here.

Experiments:
P388 = test: Antineoplastic activity against mouse P388 cells; type: functional; conditions: read-out: ED50 (the source's name)
SF-295 = test: Antineoplastic activity against human SF295 cells; type: functional; conditions: read-out: ED50 (the source's name)
NCI-H460 = test: Antineoplastic activity against human NCI-H460 cells; type: functional; conditions: read-out: ED50 (the source's name)
OVCAR-3 = test: Antineoplastic activity against human OVCAR-3 cells; type: functional; conditions: read-out: ED50 (the source's name)
SK-MEL-5 = test: Antineoplastic activity against human SK-MEL-5 cells; type: functional; conditions: read-out: ED50 (the source's name)
KM-20L2 = test: Antineoplastic activity against human KM20L2 cells; type: functional; conditions: read-out: ED50 (the source's name)
A498 = test: Antineoplastic activity against human A498 cells; type: functional; conditions: read-out: ED50 (the source's name)
Staphylococcus aureus = test: Antimicrobial activity against Staphylococcus aureus by broth microdilution susceptibility assay; type: functional
Method in brief: (§1)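 Bacteria tested by broth microdilution following the NCCLS standard for aerobically growing bacteria (M7-A4). MIC read as the lowest compound concentration that blocked all visible growth of the organism (optically clear wells).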

Micrococcus luteus [1] = test: Antimicrobial activity against Micrococcus luteus at 64 ug/ml by broth microdilution susceptibility assay; type: functional, organism-based; method in brief: as §1
Escherichia coli = test: Antimicrobial activity against Escherichia coli at 64 ug/ml by broth microdilution susceptibility assay; type: functional, organism-based; method in brief: as §1
Enterobacter cloacae = test: Antimicrobial activity against Enterobacter cloacae at 64 ug/ml by broth microdilution susceptibility assay; type: functional, organism-based; method in brief: as §1
Candida albicans = test: Antimicrobial activity against Candida albicans at 64 ug/ml by broth microdilution susceptibility assay; type: functional, organism-based
Method in brief: (§2)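 Yeast panel (Candida albicans, Cryptococcus neoformans) tested by broth microdilution following the NCCLS reference method for yeasts (M27-A). MIC taken as the lowest compound concentration giving no visible growth (optically clear).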

Neisseria gonorrhoeae = test: Antimicrobial activity against Neisseria gonorrhoeae by broth microdilution susceptibility assay; type: functional; method in brief: as §1
Cryptococcus neoformans [2] = test: Antimicrobial activity against Cryptococcus neoformans at 64 ug/ml by broth microdilution susceptibility assay; type: functional, organism-based; method in brief: as §2
Streptococcus pneumoniae = test: Antimicrobial activity against Streptococcus pneumoniae by broth microdilution susceptibility assay; type: functional; method in brief: as §1
Enterococcus faecalis [3] = test: Antimicrobial activity against Enterococcus faecalis at 64 ug/ml by broth microdilution susceptibility assay; type: functional, organism-based; method in brief: as §1
Enterococcus faecalis [4] = test: Antimicrobial activity against Enterococcus faecalis by broth microdilution susceptibility assay; type: functional; method in brief: as §1
Cryptococcus neoformans [5] = test: Antimicrobial activity against Cryptococcus neoformans by broth microdilution susceptibility assay; type: functional; method in brief: as §2
Micrococcus luteus [6] = test: Antimicrobial activity against Micrococcus luteus by broth microdilution susceptibility assay; type: functional; method in brief: as §1
[7] = tested on: Stenotrophomonas maltophilia; test: Antimicrobial activity against Stenotrophomonas maltophilia at 64 ug/ml by broth microdilution susceptibility assay; type: functional, organism-based; method in brief: as §1

| SMILES | EC50 (P388) [µg/mL] | EC50 (SF-295) [µg/mL] | EC50 (NCI-H460) [µg/mL] | EC50 (OVCAR-3) [µg/mL] | EC50 (SK-MEL-5) [µg/mL] | EC50 (KM-20L2) [µg/mL] | EC50 (A498) [µg/mL] | MIC (Staphylococcus aureus) [µg/mL] | Activity (Micrococcus luteus [1]) | Activity (Escherichia coli) | Activity (Enterobacter cloacae) | Activity (Candida albicans) | MIC (Neisseria gonorrhoeae) [µg/mL] | Activity (Cryptococcus neoformans [2]) | MIC (Streptococcus pneumoniae) [µg/mL] | Activity (Enterococcus faecalis [3]) | MIC (Enterococcus faecalis [4]) [µg/mL] | MIC (Cryptococcus neoformans [5]) [µg/mL] | MIC (Micrococcus luteus [6]) [µg/mL] | Activity [7] |
| --- | --- | --- | --- | --- | --- | --- | --- | --- | --- | --- | --- | --- | --- | --- | --- | --- | --- | --- | --- | --- |
| COC1=Cc2ccnc3ccnc(c23)C1(OC)OC | 59 (≈ 228 µM) |  |  |  |  |  |  |  |  |  |  |  |  |  |  |  |  |  |  |  |
| COc1cc2ccnc3c2c(c1OC)NC=C3 [AAPTAMINE] | 3.6 (≈ 15.8 µM) | 4.1 (≈ 18 µM) | 3.2 (≈ 14 µM) | 4.9 (≈ 21.5 µM) | 4.3 (≈ 18.8 µM) | 3.6 (≈ 15.8 µM) | 3.2 (≈ 14 µM) |  |  |  |  |  |  |  |  |  |  |  |  |  |
| COC1=Cc2ccnc3ccnc(c23)C1=O [DEMETHYLOXY-AAPTAMINE] | 0.31 (≈ 1.46 µM) | 2.8 (≈ 13.2 µM) | 2.3 (≈ 10.8 µM) | 0.39 (≈ 1.84 µM) | 1 (≈ 4.71 µM) | 2.1 (≈ 9.9 µM) | 4.2 (≈ 19.8 µM) |  |  |  |  |  |  |  |  |  |  |  |  |  |
| COc1cc2ccnc3c2c(c1OP(=O)([O-])[O-])N(C)C=C3.[Na+].[Na+] [HYSTATIN 1] | 3 |  | > 10 |  |  | > 10 |  | 64 | inactive | inactive | inactive | inactive | < 0.5 | inactive | 16 | inactive |  |  |  |  |
| COc1cc2ccnc3c2c(c1O)N(C)C=C3 [ISOAAPTAMINE] | 0.28 (≈ 1.23 µM) | 2.6 (≈ 11.4 µM) | 2.4 (≈ 10.5 µM) | 1.2 (≈ 5.26 µM) | 1.6 (≈ 7.01 µM) | 2.3 (≈ 10.1 µM) | 2.2 (≈ 9.64 µM) | 16 (≈ 70.1 µM) |  | inactive | inactive | inactive | < 0.5 |  | 8 (≈ 35 µM) |  | 32 (≈ 140 µM) | 64 (≈ 280 µM) | 32 (≈ 140 µM) | inactive |
